# Most compounds without a hit are left out; they make up all but 9.8% or so of the library.
# WT yeast gro inh = growth inhibition of WT yeast, mitochondrial fusion screen. mitochondrial fusion phenotypic screen, WT strain. inhibition, % at 10 µM. actives 2.1% (n = 190,000); in the data active = inhibition above about 58%; tested in S. cerevisiae
# Rad51 HR inh = blocks human Rad51 in homologous recombination | Q06609 | hRad51 DNA strand exchange, fluorescence dequenching | inhibition, % at 10 µM | actives 0.085% (n = 200,000);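 active = inhibition above 40% at the single screening dose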;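 note: 0% = DMSO control wells and 100% = blanks with heterologous ssDNA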
# Target sequence (Q06609 whole entry, looked up): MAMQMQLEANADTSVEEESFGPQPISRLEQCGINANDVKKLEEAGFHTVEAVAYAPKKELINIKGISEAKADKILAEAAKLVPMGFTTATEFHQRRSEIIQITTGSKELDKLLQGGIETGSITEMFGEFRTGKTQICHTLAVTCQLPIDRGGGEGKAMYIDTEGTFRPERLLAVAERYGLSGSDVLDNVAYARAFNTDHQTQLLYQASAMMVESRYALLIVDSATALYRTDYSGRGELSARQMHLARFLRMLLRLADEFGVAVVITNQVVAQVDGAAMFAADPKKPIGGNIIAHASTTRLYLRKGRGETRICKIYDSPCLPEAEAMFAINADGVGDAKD
#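 Test system – preformed human Rad51 ssDNA filaments · Reagent – Donor/quencher-labelled 47-bp dsDNA substrate · Incubation – 37 °C 15-min filament assembly, 30-min compound preincubation, 15-min exchange · Signal – FRET fluorescence dequenching, excitation 485 nm, emission 520 nm · Read-out – percent inhibition from fluorescence, normalised to plate control and blank means · Benchmarks – plate control and blank wells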
# PMI act hi M6P = increases human PMI activity with near-saturating mannose 6-phosphate. coupled PMI enzyme assay, resazurin fluorescence, 20 min; hits give high values; 1 = untreated enzyme, 0 = substrate-free blank. actives 0.34% (n = 190,000). AID 1216. activation factor at 20 µM. P34949;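 active = activation factor of 2 or more at 20 µM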
#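 Test system: human phosphomannose isomerase with PGI, G6PDH, diaphorase coupling enzymes / Doses: 20 µM compound, 1% DMSO / Times: enzyme reaction with compound 20 min at room temperature / Measured by: Diaphorase-driven resazurin-to-resorufin fluorescence, excitation 544, emission 590 nm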
# PMI act = activators of human phosphomannose isomerase | AID 1214 | actives 0.005% (n = 190,000) | activation factor at 20 µM | purified human PMI, coupled resazurin fluorescence, 20 min; hits give high values; 1 = vehicle control, 0 substrate-free wells;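 active = activation factor of 2 or more at 20 µM, relative to plate controls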
# Calpain2 inh = inhibitors of pig calpain II. inhibition, % at 16 µM. AID 1236. actives 0.37% (n = 220,000). purified calpain II, fluorogenic peptide substrate, 30 min;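 active = inhibition above about 50%, limit read from the data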
# L major viab = Leishmania major promastigote growth inhibition | Leishmania major promastigotes, resazurin fluorescence viability | inhibition, % at 10 µM | actives 9% (n = 200,000) | AID 1063; in the data active = inhibition above about 50%;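 note: promastigotes grown with compound for 44 hours at 28 °C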
# The depositor's hits bear a star; x = no result given; ! = not active in a repeat.
SMILES,WT yeast gro inh,Rad51 HR inh,PMI act hi M6P,PMI act,Calpain2 inh,L major viab
CC(NC(=O)c1cc(=O)[nH]c2ccccc12)c1ccccc1 (stereo not drawn),0,10,1.1,1.1,-62,7
O=C(N/N=C\C=C\c1ccc2c(c1)OCO2)C1COc2ccccc2O1 (stereo not drawn),-4,15,1,1,-49,65*
CCCC(C)NC(=O)CSc1nc2ccc(C)cc2[nH]1 (stereo not drawn),5,7,1,1,19,-3
Cc1cc(CC(C)C)n(-c2nc3ccccc3c(=O)n2OCc2ccccc2)n1,65*,-2,0.9,1,6,16
CCCn1c(/C=C/c2ccco2)nc2ccccc21,9,-42,1.1,1.2,-85,44
CN(C)c1ccc(/C=C/C(O)=C2/C(=O)N(C)C3(C)CC2c2ccccc2O3)cc1 (stereo not drawn),11,-15,1.2,1.1,-12,66*
O=C(COc1ccccc1O)NNc1ccccc1,30,x,1.1,1.1,8,74*
COc1ccc(OCC#CCNC(C)(C)C)cc1,5,-1,1,1,4,92*
CC(NCc1ccc(F)cc1)C(=O)Nc1cc(S(=O)(=O)N2CCCCC2)ccc1Cl (stereo not drawn),2,3,1,0.9,23,62*
Cc1oc(/C=N/NS(=O)(=O)c2ccccc2)cc1Br,9,-13,1.1,1,21,63*
CCC(C)NCCCOc1ccc(Cl)cc1C(C)(C)C (stereo not drawn),27,26,1.2,1.2,34,100*
CCOC(=O)C1(CCOC)CCN(Cc2ccc(C3CCCCO3)s2)CC1 (stereo not drawn),19,x,0.8,0.8,13,12
N#C/C(=C\c1cc2c(cc1Br)OCO2)C(=O)NCC1CCCO1 (stereo not drawn),x,-18,x,x,14,x
CCCCNC(=O)c1ccc2c(OCC)n(CCCC)nc2c1,12,3,0.9,1,-484,5
COC(=O)c1ccccc1NC(=O)c1cn(-c2ccc(C)c(C)c2)c(=O)c2ccccc12,-1,1,0.9,1,5,41
O=C(NCC1CCCO1)c1ccc2c(=O)n(Cc3cccc(Br)c3)c(=S)[nH]c2c1 (stereo not drawn),19,10,1.1,1.1,17,-5
O=C(Nc1nnc(SCc2ccccc2Cl)s1)C1COc2ccccc2O1 (stereo not drawn),60*,-3,0.9,0.8,-7,-4
CC1CCC(C(=O)NC(C(=O)NCc2cccnc2)C(C)C)CC1 (stereo not drawn),9,4,1,1,-24,-5
O=C(NCc1ccco1)C1CCN(C(=O)c2cc3sccc3n2Cc2ccc(Cl)cc2)CC1,61*,-2,0.8,0.8,57*,65*
CCOc1cc(CNCCO)cc(Br)c1OCc1ccccc1,17,19,1,0.9,-6,75*
Cc1cc(Cn2ccnc2)c(C)cc1Cn1ccnc1,-5,-8,0.8,0.8,-1,98*
COc1ccc(C(=O)Nc2nc3c(s2)Cc2cc(OC)ccc2-3)cc1,3,1,0.7,1,-54,96*
CCOCCCNC(=O)CN(c1cc([N+](=O)[O-])ccc1OC)S(C)(=O)=O,-14,3,1.1,1,26,-1
COc1cc(S(=O)(=O)N(Cc2ccccn2)Cc2ccccc2Cl)ccc1-n1cnnn1,-18,2,1,0.9,-19,20
O=C(CSc1nc2ccccc2n1Cc1ccccc1)N/N=C/c1ccco1,-9,1,0.9,0.8,-1,50*
SMILES,WT yeast gro inh,Rad51 HR inh,PMI act hi M6P,PMI act,Calpain2 inh,L major viab
CCOC(=O)C1CCN(c2c(NCCC(C)C)c(=O)c2=O)CC1,x,x,x,x,-1,x
Cc1ccc(-c2nc3ccsc3c(=O)[nH]2)cc1,-8,0,1,1.1,-18,-3
COc1ccc(C(=O)Nc2ccccc2C(=O)N/N=C/c2cccc3ccccc23)cc1,68*,0,0.8,0.7,-100,26
COc1ccc(Cl)cc1NC(=O)CCc1nc(-c2ccccc2F)no1,24,-3,1,1,28,4
c1ccc(N/N=C(\Cc2ncc[nH]2)c2ccccc2)cc1,9,-3,2.3*,1.5,2,38
CC(C)(C)SCCNC(=O)Nc1ccccc1,10,-2,1,1.1,11,54*
Cc1cc(C)c(-c2noc(C(=O)OC(C)(C)C)c2C(=O)OC(C)(C)C)c(C)c1,66*,-11,0.9,0.9,5,14
CSc1ncc(CN2CCN(C3CCN(C(C)C)CC3)C(CCO)C2)cn1 (stereo not drawn),-11,-2,1,0.9,-26,-6
Cn1c(=O)[nH]c(=O)c2c1nc(Br)n2CCSc1ncccn1,75*,-8,1,1,18,0
COc1ccccc1-n1c(-c2ccccc2)c[n+]2c1CCc1ccccc1-2,63*!,2,1,1,2,101*
CN1CCN(Cc2c(O)ccc3c(=O)c(Oc4ccccc4Cl)c(C(F)(F)F)oc23)CC1,27,-1,1,1,-33,99*
COCCn1c(SCC(=O)N2CCCc3ccccc32)nc2ccccc2c1=O,10,2,1,1,-42,24
O=C(Nc1ccc([N+](=O)[O-])cn1)c1cc(-c2cccc(Cl)c2)nc2ccccc12,10,6,1,1,-13,6
O=C(CNC(=O)c1ccccc1)OCc1cccc([N+](=O)[O-])c1,3,3,1,0.9,21,56*
Cn1c(=O)cc(OCCCC(=O)N2CCN(c3ccccc3)CC2)c2ccccc21,58*,x,0.9,0.9,-2,0
O=C(c1ccc(Cl)cc1)C1CCCN(Cc2cccn2-c2ccccn2)C1 (stereo not drawn),8,-4,1,1,-15,34
O=C(Nc1cccc(C(F)(F)F)c1)C1CCCO1 (stereo not drawn),-5,4,1,0.7,-32,-7
Cc1ccc(OCC(=O)NNc2c3ccccc3nc3ccccc23)cc1,36,6,1,0.9,9,97*
Cc1cc(=O)[nH]c(SC(C(=O)O)c2ccccc2)n1 (stereo not drawn),-20,-5,0.9,1,8,73*
Cc1cccn2cc(-c3cccc(NC(=O)c4cccs4)c3)nc12,-4,x,0.9,1,29,10
CC(N=C1CC(C)(C)CC(=O)/C1=C(/O)CCCN1C(=O)c2ccccc2C1=O)C(=O)O (stereo not drawn),4,17,1,1.1,-2,-4
C/C(CC(=O)Nc1cccc(Cl)c1Cl)=N\NC(=O)c1ccccc1C,10,-9,1,1,-16,15
COC(=O)CCC(=O)Nc1sc(Cc2ccccc2)c(C)c1C(N)=O,64*,0,x,x,22,-9
C(=N\N1CCN(C2c3ccccc3-c3ccccc32)CC1)/c1cccnc1,40,-6,0.9,0.9,6,19
S=C(NC1CCCC1)N1CCN(C/C=C/c2ccccc2)CC1,16,11,1.2,1.1,-1,81*
O=C(/C=C/c1ccc([N+](=O)[O-])cc1)NCCSc1ccccc1,27,3,0.9,0.9,57*,-2
COc1ccc2nc(Nc3nc(CSc4nc5ccccc5[nH]4)cc(=O)[nH]3)nc(C)c2c1,8,1,0.9,0.9,-114,100*
Cn1nnnc1SCC(=O)Nc1ccccc1N1CCOCC1,3,5,1.1,1.1,9,-8
